Source: ChEMBL document CHEMBL3763044, “Pyridoxine hydroxamic acids as novel HIV-integrase inhibitors” (Bioorg Med Chem Lett, 2016)
pEC50, pIC50: −log10 of the molar value.

What was measured:
[1] = Inhibition of HIV integrase strand transfer activity; design: species or system Human immunodeficiency virus
How it was run: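 Strand-transfer assay on purified integrase using 3'-processed oligonucleotides. % inhibition = [1 − (sample counts/mean positive control)] × 100, plotted against log molar concentration. IC50 is taken from a sigmoidal dose-response fit with variable slope and is the mean of at least three experiments.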

[2] = Cytotoxicity against human MT4 cells; assay type: cell-based
How it was run: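 Cytotoxicity measured in MT-4 cells in parallel with the 7-day multi-cycle antiviral assay. CC50 is the mean of at least three experiments.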

[3] = test system: Human immunodeficiency virus 1; test: Antiviral activity against luciferase-bearing envelope-defective HIV-1 NL4-3 pseudotype virus infected in human MT4 cells co-infected with HIV1 HXBc2 envelope by single cycle infection assay; assay type: functional, organism-based; details: Human immunodeficiency virus 1, NL4-3, MT4
How it was run: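 Single-cycle infection of MT-4 cells with a luciferase-bearing env-defective NL-4.3 virus pseudotyped with HIV-1 env (HXBc2), read by luciferase. EC50 is the mean of at least three experiments.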

[4] = test system: Human immunodeficiency virus; test: Ratio of EC90 for HIV integrase assessed as accumulation of 2-LTR to IC50 for HIV integrase strand transfer activity
[5] = molecular target: Human immunodeficiency virus type 1 integrase (Human immunodeficiency virus 1, UniProt Q7ZJM1, N155H); test: Inhibition of HIV integrase N155H mutant
[6] = Therapeutic index, ratio of CC50 for human MT4 cells to EC50 for luciferase-bearing envelope-defective HIV-1 NL4-3 pseudotype virus infected in human MT4 cells co-infected with HIV1 HXBc2 envelope; assay type: cell-based; details: read-out: Ratio CC50/EC50
[7] = Plasma concentration in rat at 50 mg/kg after 18 hrs; assay type: ADME, organism-based
How it was run: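 Female Sprague-Dawley rats (8) given 50 mg/kg orally, with blood collected at 7 time points after dosing.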

[8] = test system: Human immunodeficiency virus 1; test: Antiviral activity against luciferase-bearing envelope-defective HIV-1 NL4-3 pseudotype virus infected in human MT4 cells co-infected with HIV1 HXBc2 envelope after 7 days by multi-cycle assay; assay type: functional, organism-based; details: Human immunodeficiency virus 1, NL4-3, MT4, 168 h
How it was run: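 Multi-cycle antiviral assay run for 7 days in MT-4 cells, in parallel with the cytotoxicity assay. EC50 is the mean of at least three experiments.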

[9] = test system: Human immunodeficiency virus; test: Ratio of EC50 for HIV integrase assessed as accumulation of 2-LTR to IC50 for HIV integrase strand transfer activity
[10] = Oral bioavailability in Sprague-Dawley rat at 50 mg/kg after 24 hrs by LC/MS/MS analysis; assay type: ADME, organism-based; details: in vivo
How it was run: (§1)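 Female Sprague-Dawley rats randomly assigned to two groups: 13 rats dosed 5 mg/kg intravenously, 8 rats dosed 50 mg/kg orally. Blood collected at 7 time points after dosing. Bioavailability taken over 24 h.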

[11] = Inhibition of […] reverse transcriptase
Salmonella typhimurium = test: Mutagenicity in Salmonella typhimurium by Ames test; assay type: toxicity, organism-based; details: salmonella enterica subsp. enterica serovar typhimurium
[12] = molecular target: RNA-directed RNA polymerase (Hepacivirus hominis, UniProt O39930); test: Inhibition of HCV RNA polymerase
[13] = Plasma protein binding in rat by Rapid Equilibrium Dialysis method; assay type: ADME, cell-free; details: read-out: PPB (converted)
How it was run: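 Protein binding measured by rapid equilibrium dialysis.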

[14] = Lipophilicity Log P of the compound; assay type: physicochemical; details: octanol/water
[15] = Half life in Sprague-Dawley rat at 5 mg/kg, iv and 50 mg/kg, po by LC/MS/MS analysis; assay type: ADME, organism-based; details: in vivo; how it was run: as §1

Human immunodeficiency virus type 1 integrase, sequence (Q7ZJM1 entry or part of it N155H): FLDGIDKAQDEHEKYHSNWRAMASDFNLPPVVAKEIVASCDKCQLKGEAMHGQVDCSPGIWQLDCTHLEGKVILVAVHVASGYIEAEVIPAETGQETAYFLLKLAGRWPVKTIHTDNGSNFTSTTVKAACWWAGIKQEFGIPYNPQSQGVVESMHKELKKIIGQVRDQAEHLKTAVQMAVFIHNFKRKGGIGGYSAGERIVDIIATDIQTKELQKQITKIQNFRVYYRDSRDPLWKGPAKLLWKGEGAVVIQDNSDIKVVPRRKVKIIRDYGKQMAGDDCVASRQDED
RNA-directed RNA polymerase, sequence (O39930 whole entry): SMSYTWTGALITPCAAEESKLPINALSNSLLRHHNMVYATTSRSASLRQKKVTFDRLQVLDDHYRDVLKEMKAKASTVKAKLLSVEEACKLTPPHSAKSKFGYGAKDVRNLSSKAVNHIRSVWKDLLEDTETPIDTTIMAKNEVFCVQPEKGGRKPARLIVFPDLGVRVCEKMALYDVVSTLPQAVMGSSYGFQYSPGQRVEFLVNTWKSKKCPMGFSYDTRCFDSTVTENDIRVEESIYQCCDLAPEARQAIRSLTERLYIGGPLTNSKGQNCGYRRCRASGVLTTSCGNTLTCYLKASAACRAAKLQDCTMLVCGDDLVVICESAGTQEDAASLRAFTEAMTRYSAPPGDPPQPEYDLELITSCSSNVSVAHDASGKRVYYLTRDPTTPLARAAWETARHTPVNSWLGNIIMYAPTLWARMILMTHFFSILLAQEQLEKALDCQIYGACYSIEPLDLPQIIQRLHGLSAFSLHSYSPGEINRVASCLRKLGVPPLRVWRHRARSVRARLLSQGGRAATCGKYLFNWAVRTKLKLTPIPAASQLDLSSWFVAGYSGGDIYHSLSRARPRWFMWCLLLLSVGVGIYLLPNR

Structure (SMILES)	pIC50 [1]	pEC50 [3]	CC50 [2] [nM]	further results
O=C(NCCc1ccc(F)cc1)c1cnc(C(=O)NO)c(O)c1CO	5.64	5.70	23000	–
O=C(Nc1cnc(C(=O)NO)c(O)c1CO)c1ccc(F)cc1	6.52	5.20	50000	–
O=C(NO)c1ncc(CSc2ccc(F)cc2)c(CO)c1O	6.60	–	–	–
Cc1ccc(CC(=O)Nc2cnc(C(=O)NO)c(O)c2CO)cc1	–	5.35	32000	–
O=C(NO)c1ncc(CS(=O)(=O)c2ccc(F)cc2)c(CO)c1O	5.00	5.03	50000	–
O=C(NO)c1ncc(/C=C/c2ccc(F)cc2)c(CO)c1O	< 4.00	< 5.00	50000	–
O=C(CC1CCCCC1)Nc1cnc(C(=O)NO)c(O)c1CO	–	4.96	50000	–
O=C(Cc1ccc2c(c1)OCO2)Nc1cnc(C(=O)NO)c(O)c1CO	–	5.73	50000	–
COc1ccc(CC(=O)Nc2cnc(C(=O)NO)c(O)c2CO)cc1	–	5.82	25000	–
O=C(NO)c1ncc(CS(=O)(=O)Cc2ccc(F)cc2)c(CO)c1O	5.64	5.36	16000	–
O=C(Cc1ccc(F)c(Cl)c1)Nc1cnc(C(=O)NO)c(O)c1CO	7.54	7.60	22000	Ratio [4]: 10; pEC50 [5]: < 6.52; selectivity ratio [6]: > 1000; concentration at 18 h [7]: > 25 nM; pEC50 [8]: 6.89; Ratio [9]: 7; bioavailability [10]: 25%; pEC50 [11]: < 4.30; Activity (Salmonella typhimurium): Non-toxic; pEC50 [12]: < 4.30; fraction unbound [13]: 0.11; logP [14]: 0.6; half-life [15]: 43.8 min

More lines, in order of rising pEC50 [3], values ahead:

pIC50 [1]	pEC50 [3]	Structure (SMILES)	CC50 [2] [nM]	further results
6.26	6.16	O=C(NO)c1ncc(CNCc2ccc(F)cc2)c(CO)c1O	20000	–
6.26	6.30	O=C(NO)c1ncc(CCCc2ccc(F)cc2)c(CO)c1O	2000	–
–	6.40	O=C(Cc1cc(F)cc(F)c1)Nc1cnc(C(=O)NO)c(O)c1CO	31000	–
–	7.00	O=C(Cc1ccc(F)c(F)c1)Nc1cnc(C(=O)NO)c(O)c1CO	51000	–
–	7.00	O=C(Cc1ccccc1)Nc1cnc(C(=O)NO)c(O)c1CO	54000	–
6.49	7.12	O=C(NO)c1ncc(CCc2ccc(F)cc2)c(CO)c1O	21000	–
6.48	7.40	O=C(Nc1ccc(F)cc1)c1cnc(C(=O)NO)c(O)c1CO	50000	–
–	7.40	O=C(Cc1ccc(Cl)c(Cl)c1)Nc1cnc(C(=O)NO)c(O)c1CO	50000	–
7.60	7.70	O=C(NO)c1ncc(CNc2ccc(F)cc2)c(CO)c1O	50000	–
7.10	7.82	O=C(NO)c1ncc(COCc2ccc(F)cc2)c(CO)c1O	11000	–
7.39	8.15	O=C(NO)c1ncc(COc2ccc(F)cc2)c(CO)c1O	27000	–
